Experimental data taken from ChEMBL document CHEMBL1777739, “Design, synthesis, and biological activity of novel Magmas inhibitors” (Bioorg Med Chem Lett, 2011).
The source made the active and inactive calls. The calls are words filed in the database; no cut-off is given here.

How the values were obtained:
Saccharomyces cerevisiae [1] = test: Inhibition of TIM16-mediated Saccharomyces cerevisiae J47D proliferation in log phase at 100 uM measured for every 30 mins
How it was run: (§1)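 Log-phase S. cerevisiae J47D plated at 1.5 × 10⁴ cells/well in YEPD. Compounds in DMSO added across 0–1 mM, triplicate wells, 1% final DMSO. Cultured at 30 °C with OD600 read every 30 min. n = 3; each experiment done at least twice independently.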

Saccharomyces cerevisiae [2] = test: Inhibition of TIM16-mediated Saccharomyces cerevisiae J47D proliferation in log phase at 10 uM measured for every 30 mins; how it was run: as §1
Saccharomyces cerevisiae [3] = test: Inhibition of TIM16-mediated Saccharomyces cerevisiae J47D proliferation in log phase at 1 uM measured for every 30 mins; how it was run: as §1
[4] = Solubility of the compound at 1 mM; assay type: physicochemical; settings: 1000 µM
Saccharomyces cerevisiae [5] = test: Inhibition of TIM16-mediated Saccharomyces cerevisiae J47D proliferation in log phase at 1 mM measured for every 30 mins; how it was run: as §1
[6] = Binding affinity to Saccharomyces cerevisiae Magmas by fluorometric titration
How it was run: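 Intrinsic Trp/Tyr fluorescence of yeast Magmas (3 µM, unit as printed) in 50 mM Bis–Tris pH 7.1, 25 °C. Excitation 295 nm, emission read at 365 nm. Ligand titrated from 0 to […] using freshly made stock. Dilution kept ≤10% and corrected for. Kd obtained by fitting intensity versus total ligand concentration to a single-site binding equation.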

Saccharomyces cerevisiae [7] = test: Inhibition of Saccharomyces cerevisiae TIM16 N84T mutant-mediated proliferation up to 60 mins
How it was run: (§2)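 Yeast whose wild-type TIM16 plasmid was lost on FOA selection, carrying plasmid-borne Tim16 N84T or A104S mutants, cultured in YEPD at 30 °C. Compound added at graded concentrations in DMSO (1% final), triplicate wells. OD600 read every 30 min; compared with the wild-type plasmid strain.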

[8] = system: T1, Saccharomyces cerevisiae [A104S]; test: Inhibition of Saccharomyces cerevisiae TIM16 A104S mutant-mediated proliferation up to 60 mins; how it was run: as §2
T1 sequence (whole entry): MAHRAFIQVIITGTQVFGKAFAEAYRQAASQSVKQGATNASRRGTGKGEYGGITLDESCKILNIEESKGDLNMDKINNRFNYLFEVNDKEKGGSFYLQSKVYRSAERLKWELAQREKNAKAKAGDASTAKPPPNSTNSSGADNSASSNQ

SMILES	inhibition (Saccharomyces cerevisiae [1])	inhibition (Saccharomyces cerevisiae [2])	inhibition (Saccharomyces cerevisiae [3])	solubility [4]	inhibition (Saccharomyces cerevisiae [5])	Kd [6]	inhibition (Saccharomyces cerevisiae [7])	inhibition [8]
CCCCCCCCC1C=Cc2cc([N+](=O)[O-])ccc2O1 (stereo not drawn)	Active	inactive	inactive	Insoluble				
CCC1=C(C)/C(=C/c2ccc(C(=O)NC(=N)N)cc2)CCC1(C)C	Active	Active	inactive		Active	33.5 µM	inactive	Active

Other lines, results leading:

inhibition (Saccharomyces cerevisiae [1])	inhibition (Saccharomyces cerevisiae [2])	inhibition (Saccharomyces cerevisiae [3])	solubility [4]	inhibition (Saccharomyces cerevisiae [5])	Kd [6]	inhibition (Saccharomyces cerevisiae [7])	inhibition [8]	SMILES
inactive	inactive	inactive		inactive				O=[N+]([O-])c1ccc2c(c1)C=CC(c1ccccc1)O2 (stereo not drawn)
Active	inactive	inactive	Insoluble					Clc1ccc2c(c1)C=CC(c1ccccc1)O2 (stereo not drawn)
Active	Active	inactive		Active				Brc1ccc2c(c1)C=CC(c1ccccc1)O2 (stereo not drawn)
